# Laboratory results taken from publication PMC2992178 (Diabetes Care, 2010).
# Like-named read-outs stand apart in the source and are kept apart here.
# Columns and labels:
# healthy subjects = assay: Euglycemic clamp; type: in vivo, human; settings: 10 units s.c.
# Procedure, shortened: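 Healthy volunteers fasted overnight from 8:00 p.m., then received a single 10-unit lispro dose by pen with an 8-mm needle. It went into abdominal subcutaneous fat 8 cm above the umbilicus and 10 cm from the midline. Plasma glucose was read every 5 min and clamped at 5–6 mmol/l with IV 20% dextrose for 8 h. GIRmax, tGIRmax and GItot came from GIR–time data; GIR was also plotted against plasma lispro concentration.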
# [1] = tested on: obese subjects with type 2 diabetes; assay: Euglycemic clamp; type: in vivo, human; settings: obese type 2 diabetes
# [2] = Plasma lispro pharmacokinetics after subcutaneous injection, healthy subjects; type: in vivo, human; settings: healthy subjects (n=6), 10 units s.c., mean ± SD
# Procedure, shortened: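 Venous blood was drawn every 10 min for 3 h, then every 20 min, after a 10-unit subcutaneous abdominal lispro dose under a euglycemic clamp. Type 2 diabetic subjects had first received an overnight IV insulin infusion. Samples went into citrate tubes with protease inhibitors, were spun at 4°C, snap-frozen and stored at −80°C. Lispro was measured by specific radioimmunoassay in duplicate. Noncompartmental analysis gave Cmax, AUC0-∞, Cl and dose ratios; non-normal data were log-transformed.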
# [3] = type: in vivo, human; settings: for AUC0-∞/D, AUC0-∞ to dose ratio / Cmax/D, Cmax to dose ratio / Cl, clearance / Mean resistance time / Vz, volume of distribution / Cmax, maximum plasma concentration / Tmax, time to maximal concentration / t½, half-life: obese type 2 diabetes (n=7), mean ± SD; for Cl, clearance / Mean resistance time / Vz, volume of distribution / t½, half-life: noncompartmental; for Cmax, maximum plasma concentration / Tmax, time to maximal concentration: plasma RIA; for t½, half-life: plasma
substance,measurement,setting,value
lispro,average difference between Tmax and tGIRmax,healthy subjects,0.317 h
same,initial GIR response,healthy subjects; at insulin concentrations nearing 40 pmol/l,2.22 mg/kg/min
same,GIRmax as % of the value measured in healthy subjects,"[1]; 10 units s.c., P < 0.0001",7%
same,GItot as % of the value measured in healthy subjects,"[1]; 10 units s.c., P < 0.0001",4%
same,prolongation of tGIRmax versus healthy subjects,"[1]; 10 units s.c., P < 0.0001",1 h
same,average difference between Tmax and tGIRmax,"[1]; 10 units s.c., P < 0.0007 versus healthy",1.23 h
same,average difference between Tmax and tGIRmax,[1]; 30 units s.c.,1.43 h
same,average difference between Tmax and tGIRmax,[1]; 50 units s.c.,1.92 h
same,"AUC0-∞/D, AUC0-∞ to dose ratio",[2],1.190 ± 0.302 min/L
same,"Cmax/D, Cmax to dose ratio",[2],0.0091 ± 0.0007 L
same,"Cl, clearance",[2]; noncompartmental,0.88 ± 0.21 L/min
same,Mean resistance time,[2]; noncompartmental,119 ± 21 min
same,"Vz, volume of distribution",[2]; noncompartmental,67 ± 16 L
same,"Cmax, maximum plasma concentration",[2]; plasma RIA,0.523 ± 0.042 nM
same,"Tmax, time to maximal concentration",[2]; plasma RIA,0.805 ± 0.0683 h
same,"AUC0-∞, area under the lispro plasma concentration curve","[2]; plasma RIA, noncompartmental","68,462 ± 17,346 pmol/min/l"
same,"t½, half-life","[2]; plasma, noncompartmental",1.12 ± 0.25 h
same,Cmax/D lower in subjects with type 2 diabetes than in healthy subjects,"[3]; 10 units s.c., P < 0.001",41%
same,"AUC0-∞/D, AUC0-∞ to dose ratio",[3]; 10 units s.c.,1.056 ± 0.264 min/L
same,"Cmax/D, Cmax to dose ratio",[3]; 10 units s.c.,0.0054 ± 0.0005 L
same,"Cl, clearance",[3]; 10 units s.c.,0.99 ± 0.22 L/min
same,Mean resistance time,[3]; 10 units s.c.,180 ± 65 min
same,"Vz, volume of distribution",[3]; 10 units s.c.,118 ± 34 L
same,"Cmax, maximum plasma concentration",[3]; 10 units s.c.,310 ± 28 pmol/L
same,"Tmax, time to maximal concentration",[3]; 10 units s.c.,0.928 ± 0.233 h
same,"t½, half-life",[3]; 10 units s.c.,1.67 ± 0.567 h
same,"AUC0-∞/D, AUC0-∞ to dose ratio",[3]; 30 units s.c.,1.140 ± 0.188 min/L
same,"Cmax/D, Cmax to dose ratio",[3]; 30 units s.c.,0.0047 ± 0.0012 L
same,"Cl, clearance",[3]; 30 units s.c.,0.90 ± 0.14 L/min
same,Mean resistance time,[3]; 30 units s.c.,196 ± 30 min
same,"Vz, volume of distribution",[3]; 30 units s.c.,104 ± 53 L
same,"Cmax, maximum plasma concentration",[3]; 30 units s.c.,808 ± 218 ^‖ pmol/l
same,"Tmax, time to maximal concentration",[3]; 30 units s.c.,1.48 ± 0.365 h
same,"t½, half-life",[3]; 30 units s.c.,1.62 ± 0.633 h
same,"AUC0-∞/D, AUC0-∞ to dose ratio",[3]; 50 units s.c.,1.296 ± 0.208 min/L
same,"Cmax/D, Cmax to dose ratio",[3]; 50 units s.c.,0.0046 ± 0.0012 L
same,"Cl, clearance",[3]; 50 units s.c.,0.79 ± 0.13 L/min
same,Mean resistance time,[3]; 50 units s.c.,236 ± 49 min
same,"Vz, volume of distribution",[3]; 50 units s.c.,107 ± 46 L
same,"Cmax, maximum plasma concentration",[3]; 50 units s.c.,"1,313 ± 346 ^‖ ^# pmol/l"
same,"t½, half-life",[3]; 50 units s.c.,2.27 ± 1.2 h
same,delay of Tmax,"[3]; obese type 2 diabetes, 50 units versus 10 units, P < 0.001",1.23 h
